In brackets after ≈: the same amount, converted by molar mass.

The text below walks through data of ChEMBL document CHEMBL1153543, “Discovery of novel protease activated receptors 1 antagonists with potent antithrombotic activity in vivo” (J Med Chem, 2009).

The subject of data set [1] is CHO. The data set is described as follows: Inhibition of SFLLR-NH2-induced calcium release in CHO cells at 10 uM treated prior to SFLLR-NH2 challenge […] by FLIPR assay. The class given is functional. As to conditions: Cricetulus griseus. In a few lines:
(§1)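 FLIPR fluorescence assay in CHO cells. Calcium release is evoked by 1 μM SFLLR-NH₂, the PAR1-selective agonist peptide. Compound effect is given as % inhibition at 10 μM or, for competitive antagonists, as a calculated pA₂.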

Data set [2] has as its system CHO. Nature of the data set: Inhibition of SFLLR-NH2-induced calcium release in CHO cells treated prior to SFLLR-NH2 challenge […] by FLIPR assay. The class given is functional, cell-based. As to conditions: Cricetulus griseus, read-out: pA2 (converted). In a few lines: as §1
For a further data set, the system named is Platelet. The data set is described as follows: Inhibition of SFLLR-induced human platelet aggregation. The class given is functional.
Data set [3] concerns Rattus norvegicus. Nature of the data set: Increase in occlusion time of arteriovenous shunt in Crl: OFA Sprague-Dawley rat at 1.25 mg/kg, iv. In kind it is functional. The procedure, abridged:
(§2)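 Anesthetized rats; extracorporeal shunt from left carotid artery to right jugular vein, silk thread in the central portion as thrombogenic substrate. A thermal microprobe on the central shunt section gives time to occlusion, seen as a sharp temperature drop. Compound given iv at 1.25 mg/kg or orally at 40 mg/kg. Result expressed as % increase in occlusion time.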

A short description of data set [4]: Solubility in water. In kind it is physicochemical. The procedure, abridged: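 Aqueous solubility was determined on the hydrochloride salt and expressed in mg/mL.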
Data set [5] is described as follows: Half life in rat plasma at 1 mg/kg, iv and 5 mg/kg, po. In kind it is ADME, organism-based. The procedure, abridged: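 Plasma half-life was measured in male rats dosed iv at 1 mg/kg and po at 5 mg/kg. The value is the mean over three rats.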
Data set [6] can be described thus: Oral bioavailability in rat. In kind it is ADME, organism-based. As to conditions: in vivo. In a few lines:
(§3)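 Rat pharmacokinetic parameters were determined on the hydrochloride salt of each compound.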

Data set [7] can be described thus: Clearance in rat. In kind it is ADME, organism-based. As to conditions: in vivo. The procedure, abridged:
as §3

The target of data set [8] is Proteinase-activated receptor 2 (Homo sapiens) (UniProt P55085). The data set is described as follows: Antagonist activity at PAR2 expressed in Cos7 cells assessed as SLIGRl-mediated SRE-luciferase activity. In kind it is functional, cell-based. The following applies: COS-7.
Chain of Proteinase-activated receptor 2 (Homo sapiens) (P55085 whole entry): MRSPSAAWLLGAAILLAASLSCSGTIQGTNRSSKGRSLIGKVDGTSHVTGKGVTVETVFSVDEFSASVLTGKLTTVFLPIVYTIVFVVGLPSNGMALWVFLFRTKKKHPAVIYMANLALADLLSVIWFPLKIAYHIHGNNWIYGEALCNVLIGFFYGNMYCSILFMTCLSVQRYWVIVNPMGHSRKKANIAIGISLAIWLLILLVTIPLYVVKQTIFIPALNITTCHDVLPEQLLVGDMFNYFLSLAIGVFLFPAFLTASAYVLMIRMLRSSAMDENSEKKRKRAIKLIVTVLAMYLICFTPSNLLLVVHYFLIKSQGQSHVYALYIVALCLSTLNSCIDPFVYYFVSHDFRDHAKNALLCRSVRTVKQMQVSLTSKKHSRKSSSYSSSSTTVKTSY
For data set [9], the target named is T1, Proteinase-activated receptor 4 (Homo sapiens) (UniProt Q96RI0).
T1 sequence (whole entry): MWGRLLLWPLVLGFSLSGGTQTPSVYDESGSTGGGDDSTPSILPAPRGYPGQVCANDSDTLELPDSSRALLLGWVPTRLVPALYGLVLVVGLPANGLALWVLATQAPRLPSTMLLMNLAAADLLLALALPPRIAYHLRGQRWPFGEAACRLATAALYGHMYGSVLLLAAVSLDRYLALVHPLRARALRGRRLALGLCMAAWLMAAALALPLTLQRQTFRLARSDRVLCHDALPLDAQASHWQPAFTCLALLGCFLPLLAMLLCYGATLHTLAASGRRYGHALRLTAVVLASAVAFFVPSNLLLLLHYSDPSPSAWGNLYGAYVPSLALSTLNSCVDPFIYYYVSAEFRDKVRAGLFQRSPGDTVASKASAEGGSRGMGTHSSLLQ
Nature of the data set: Antagonist activity at PAR4 expressed in Cos7 cells assessed as AYPGKF-mediated SRE-luciferase activity. The class given is functional, cell-based. The following applies: COS-7.

Data set [10] deals with T2, Proteinase-activated receptor 1 (Homo sapiens) (UniProt P25116).
T2 sequence (whole entry): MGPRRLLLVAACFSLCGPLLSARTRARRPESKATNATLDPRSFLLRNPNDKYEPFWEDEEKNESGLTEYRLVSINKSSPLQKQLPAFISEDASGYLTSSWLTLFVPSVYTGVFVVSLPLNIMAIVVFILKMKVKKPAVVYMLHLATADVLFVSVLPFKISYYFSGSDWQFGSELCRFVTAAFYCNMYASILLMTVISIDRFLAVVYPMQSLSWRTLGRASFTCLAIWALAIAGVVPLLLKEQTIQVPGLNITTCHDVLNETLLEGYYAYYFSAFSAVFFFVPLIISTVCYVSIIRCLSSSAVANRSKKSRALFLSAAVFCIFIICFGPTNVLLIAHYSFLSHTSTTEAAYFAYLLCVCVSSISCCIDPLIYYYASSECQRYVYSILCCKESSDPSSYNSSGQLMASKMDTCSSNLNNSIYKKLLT
The data set is described as follows: Antagonist activity at PAR1 expressed in Cos7 cells assessed as SFLLR-mediated SRE-luciferase activity. In kind it is functional, cell-based. The following applies: COS-7.

A short description of data set [11]: Selectivity for PAR1 to PAR2.
The nature of data set [12]: Selectivity for PAR1 to PAR4.
The subject of data set [13] is Rattus norvegicus. Nature of the data set: Increase in occlusion time of arteriovenous shunt in Crl; OFA Sprague-Dawley rat at 40 mg/kg, po. The class given is functional. The procedure, abridged: as §2

The inhibition is the drop in the measured response relative to a control, in per cent. Consider `O=C(/C=C/c1ccccc1[N+](=O)[O-])N1CCN(C(=O)NC2CCCCC2)CC1`, for which the inhibition at 10 µM with CHO [1] was found to be 39.2%.

Turning to `O=C(C#Cc1ccccc1[N+](=O)[O-])N1CCN(Cc2ccc(F)cc2)CC1`, the inhibition at 10 µM in the data set on CHO [1] is 28.6%.

In the case of `O=C(CCc1ccccc1[N+](=O)[O-])N1CCN(Cc2ccc(F)cc2)CC1`, the inhibition at 10 µM in the data set with CHO [1] is 45.3%.

On to `Cc1cccc(CN2CCN(C(=O)/C=C/c3ccccc3[N+](=O)[O-])CC2)c1`, for which the inhibition at 10 µM with CHO [1] stood at 72.4%.

With `O=C(/C=C/c1ccccc1[N+](=O)[O-])N1CCN(Cc2ccc(F)cc2)C(=O)C1`, the inhibition at 10 µM in the data set with CHO [1] is 26.7%.

What is called pKb is −log10 of the Kb, conventionally taken in molar units. For `O=C(/C=C/C=C/c1ccccc1[N+](=O)[O-])N1CCN(c2ccccc2)CC1`, the inhibition at 10 µM with CHO [1] turned out to be 100%. The Kb with CHO [2] is 58.9 nM. The same molecule yielded a pKb in the data set on Platelet of 5.65. In the data set on Rattus norvegicus [3], this molecule displayed an Activity of 3%.

Take `Cc1cccc(CN2CCN(C(=O)/C=C/c3c(F)cccc3F)CC2)c1`: the inhibition at 10 µM in the data set with CHO [1] stood at 86.2%.

Take `N#Cc1ccccc1/C=C/C(=O)N1CCN(Cc2ccc(F)cc2)CC1`: the inhibition at 10 µM with CHO [1] turned out to be 85.4%.

With `O=C(/C=C/C=C/c1ccccc1[N+](=O)[O-])N1CCN(Cc2ccc(F)cc2)CC1`, the inhibition at 10 µM with CHO [1] was determined as 59.4%.

Take `O=C(/C=C/c1ccccc1[N+](=O)[O-])N1CCN(C(=O)C2CCCCCC2)CC1`: the inhibition at 10 µM in the data set on CHO [1] is 99.9%.

As to `Nc1ccccc1/C=C/C(=O)N1CCN(Cc2ccc(F)cc2)CC1`, the inhibition at 10 µM in the data set with CHO [1] is 7.4%.

Broadly, the solubility is the dissolved amount per volume that the medium holds. Lower therefore signals little dissolved substance. As a reminder, the half-life is the time needed for the level to fall by half in the phase considered. Read a low half-life as rapid decline. What is called bioavailability is the share of a dose that reaches the circulation, judged against a reference dose that is usually intravenous. Read a low bioavailability as poor availability. In general, clearance refers to the volume of plasma or blood freed of the substance per unit of time. Read a low clearance as a low capacity for elimination. As to `O=C(/C=C/c1ccccc1Cl)N1CCN(Cc2ccc(F)cc2)CC1`, in the data set with CHO [1], the inhibition at 10 µM was determined as 92.8%. The Kb in the data set on CHO [2] is 214 nM. Also, the negative logarithm of the Kb (pKb) with Platelet turned out to be 5.52; in data set [8], 4.45; in data set [9], 4.91; in [10], 5.55. Besides, the Activity worked out at 28% in the data set on Rattus norvegicus [3] and 59% with Rattus norvegicus [13]. For the same molecule, in [4], the concentration in solution (solubility) was 1700 µg/mL (≈ 4.74 mM). Also, in data set [5], the half-life is 2.17 h. In data set [6], this molecule displayed a bioavailability of 43%. For the same molecule, the clearance in data set [7] is 40 mL/min/kg. Further, the Selectivity ratio was found to be 15 in [11] and 5 in data set [12].

In the case of `O=C(/C=C/C=C/c1ccccc1[N+](=O)[O-])N1CCN(C2CCCC2)CC1`, the inhibition at 10 µM in the data set with CHO [1] came out at 91.7%. Moreover, the Kb in the data set on CHO [2] was 69.2 nM. In addition, the pKb in the data set on Platelet stood at 5.5. Further, the Activity worked out at 44% in the data set with Rattus norvegicus [3] and 7% in the data set on Rattus norvegicus [13].

On to `O=C(/C=C/c1ccccc1[N+](=O)[O-])N1CCCN(Cc2ccc(F)cc2)CC1`, for which the inhibition at 10 µM in the data set with CHO [1] was 38.2%.

Regarding `O=C(/C=C/C=C/c1ccccc1Cl)N1CCCN(Cc2ccc(F)cc2)CC1`, the inhibition at 10 µM with CHO [1] was 37.8%.

Consider `N#Cc1ccccc1/C=C/C=C/C(=O)N1CCN(c2ccccn2)CC1`, for which the inhibition at 10 µM in the data set with CHO [1] came out at 98.7%. The Kb in the data set on CHO [2] is 324 nM. Also, the negative logarithm of the Kb (pKb) came to 5.3 with Platelet, 4.39 in data set [8], 4.93 in data set [9] and 5.6 in data set [10]. Besides, the Activity in the data set on Rattus norvegicus [3] is given as 58%; with Rattus norvegicus [13], 54%. In addition, the solubility in data set [4] came out at 2500 µg/mL (≈ 7.26 mM). Moreover, the half-life in [5] turned out to be 2.78 h. The molecule further registered a bioavailability in data set [6] of 42%. Further, the clearance in data set [7] was 6 mL/min/kg. Moreover, the Selectivity ratio in data set [11] amounted to 15; in data set [12] it was 5.

On to `O=C(/C=C/c1ccccc1Br)N1CCN(Cc2ccc(F)cc2)CC1`, for which the inhibition at 10 µM in the data set with CHO [1] amounted to 93.1%.

Take `N#Cc1ccccc1/C=C/C(=O)N1CCN(C(=O)C2CCCCCC2)CC1`: the inhibition at 10 µM in the data set with CHO [1] is 92.6%. In addition, the Kb in the data set on CHO [2] is 87.1 nM. In the data set with Platelet, this molecule came in with a pKb of 5.17. Besides, the Activity in the data set with Rattus norvegicus [3] is 19%.

Consider `O=C(/C=C/c1c(F)cccc1F)N1CCN(Cc2ccc(F)c(F)c2)CC1`, for which the inhibition at 10 µM in the data set with CHO [1] was found to be 73.1%.

Take `O=C(/C=C/c1ccccc1[N+](=O)[O-])N1CCN(S(=O)(=O)c2ccccc2F)CC1`: in the data set with CHO [1], the inhibition at 10 µM turned out to be 0%.

Turning to `O=C(/C=C/c1ccccc1[N+](=O)[O-])N1CCN(CC2CCCCC2)CC1`, the inhibition at 10 µM in the data set on CHO [1] came to 91.5%. In addition, the Kb in the data set with CHO [2] was 490 nM. This molecule also had a pKb with Platelet of 5.31. In addition, the Activity in the data set on Rattus norvegicus [3] came out at 29%.

For the molecule `O=C(/C=C/c1ccccc1[N+](=O)[O-])N1CCN(c2cccc(Cl)c2)CC1`, the inhibition at 10 µM with CHO [1] stood at 97.1%.

Consider `CCOc1cc2c(cc1C(=O)NC)C(=N)N(CC(=O)c1cc(C(C)(C)C)c(O)c(C(C)(C)C)c1)C2`, for which the Kb in the data set on CHO [2] is 141 nM. For the same molecule, in the data set with Platelet, the negative-log Kb (pKb) was 8.18. Further, the Activity came out at 27% with Rattus norvegicus [3] and 43% in the data set with Rattus norvegicus [13].

With `O=C(/C=C/c1ccccc1[N+](=O)[O-])N1CCN(Cc2ccncc2)CC1`, the inhibition at 10 µM in the data set on CHO [1] came to 0%.

In the case of `O=C(/C=C/c1c(F)cccc1F)N1CCN(C(=O)C2CCCCCC2)CC1`, the inhibition at 10 µM in the data set with CHO [1] was 98.9%. The Kb in the data set with CHO [2] is 214 nM. Also, the values for the Activity in the data set with Rattus norvegicus [3] and with Rattus norvegicus [13] were 14% and 0%, respectively.

Take `O=C(/C=C/c1ccccc1[N+](=O)[O-])N1CCN(Cc2ccc(F)cc2)CC1`: the inhibition at 10 µM in the data set on CHO [1] turned out to be 88.6%.

`N#Cc1ccc(N2CCN(C(=O)/C=C/c3ccccc3[N+](=O)[O-])CC2)cc1`: the inhibition at 10 µM in the data set on CHO [1] is 18.8%.

For the molecule `Cc1ccc(CN2CCN(C(=O)/C=C/c3c(F)cccc3F)CC2)cc1C`, in the data set on CHO [1], the inhibition at 10 µM was 65.3%.

For `O=C(/C=C/c1ccccc1[N+](=O)[O-])N1CCC(NCc2ccc(F)cc2)CC1`, in the data set with CHO [1], the inhibition at 10 µM amounted to 0%.

As for `O=C(/C=C/c1ccccc1Cl)C1CCN(Cc2ccc(F)cc2)CC1`, the inhibition at 10 µM with CHO [1] came to 15.8%.

For `O=C(/C=C/c1cccc(Cl)c1)N1CCN(Cc2ccc(F)cc2)CC1`, the inhibition at 10 µM with CHO [1] was 0.7%.
